GC-B act – GC-B (human) receptor activation; P20594; HEK293-GC-B cells, CNP EC30, cGMP TR-FRET; 0% at EC30 CNP, 100% saturating CNP; activation, % at 10 µM; 0.11% of 370,000 active; AID 1920062;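 active = activation at 10 µM reaching about 35% in either raw or pattern-adjusted values, limit read from the data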
GC-A act – GC-A (human) enzyme activation; P16066; HEK293 GC-A cells, cGMP TR-FRET, EC30 ANP; 0% at EC30 ANP, 100% saturating ANP; activation, % at 10 µM; 0.14% of 370,000 active; in the data active = activation above about 40%
Target sequence (P16066 whole entry, looked up): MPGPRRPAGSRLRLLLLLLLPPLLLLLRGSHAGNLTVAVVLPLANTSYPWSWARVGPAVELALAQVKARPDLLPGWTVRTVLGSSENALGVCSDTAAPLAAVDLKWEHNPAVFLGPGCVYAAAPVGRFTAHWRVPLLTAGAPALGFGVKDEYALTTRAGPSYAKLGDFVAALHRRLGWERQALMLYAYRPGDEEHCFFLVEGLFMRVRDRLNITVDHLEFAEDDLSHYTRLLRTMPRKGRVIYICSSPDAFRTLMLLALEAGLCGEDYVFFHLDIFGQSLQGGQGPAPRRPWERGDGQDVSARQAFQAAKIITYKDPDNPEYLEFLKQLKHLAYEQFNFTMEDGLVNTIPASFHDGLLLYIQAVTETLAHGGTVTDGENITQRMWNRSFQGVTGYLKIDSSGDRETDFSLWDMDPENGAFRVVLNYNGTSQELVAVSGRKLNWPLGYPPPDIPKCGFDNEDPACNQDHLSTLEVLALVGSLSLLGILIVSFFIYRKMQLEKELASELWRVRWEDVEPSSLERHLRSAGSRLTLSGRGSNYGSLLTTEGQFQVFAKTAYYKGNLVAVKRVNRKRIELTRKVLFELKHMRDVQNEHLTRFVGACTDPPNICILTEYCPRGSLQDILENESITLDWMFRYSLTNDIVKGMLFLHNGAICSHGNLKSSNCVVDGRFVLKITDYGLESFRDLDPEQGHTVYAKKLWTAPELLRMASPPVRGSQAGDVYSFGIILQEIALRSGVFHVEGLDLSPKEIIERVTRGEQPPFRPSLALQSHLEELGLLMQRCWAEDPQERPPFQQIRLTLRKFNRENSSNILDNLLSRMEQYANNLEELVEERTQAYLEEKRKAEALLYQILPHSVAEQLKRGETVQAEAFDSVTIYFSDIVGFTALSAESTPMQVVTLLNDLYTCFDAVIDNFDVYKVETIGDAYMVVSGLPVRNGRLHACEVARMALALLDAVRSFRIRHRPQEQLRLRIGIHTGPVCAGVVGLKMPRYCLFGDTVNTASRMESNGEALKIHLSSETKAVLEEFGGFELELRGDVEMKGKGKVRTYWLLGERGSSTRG
GalR3 antagonist – antagonists of human GalR3. HEK293 GalR3-CNG cAMP membrane potential fluorescence; galR3 body fused to GalR1 C-terminus. O60755. inhibition, % at 3 µM. AID 651719. 0.44% of 360,000 active;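 active = inhibition above the screen-wide average plus 3 SD, cut at about 13% in these data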;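 note: forskolin and galanin both at EC90 stimulate the cells; cAMP rise reported by CNG channel membrane potential dye signal; 0% = forskolin plus galanin with DMSO and 100% = forskolin alone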
Arr AP2 block – blocks beta-arrestin peptide binding to AP2 adaptin; AID 504490; 0.31% of 340,000 active; FITC-arrestin peptide / GST-AP2 beads, flow cytometry; AP2 beta2 appendage carries R879A mutation; inhibition, % at 10 µM;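 active = inhibition above a set limit, near 3 SD of compounds lacking own fluorescence, cut at about 54% in these data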;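 note: plate controls were DMSO wells for no effect and 5 µM unlabelled arrestin peptide for full effect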
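Measured by: flow cytometry, FL1 (488/535 nm); Material: AP2 appendage R879A on GSH beads; Evaluation: percent response; Timing: pre-incubation 12 min, peptide binding 1 h, room temperature; Also added: 50 nM FITC-arrestin peptide; Medium: PBS with 0.05% Tween 20 and 0.1% BSA.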
The depositor's hits bear a star; nt = not tested or not shown. An excerpt weighted towards active compounds, which were near 0.94% of everything screened.

SMILES	GC-B act	GC-A act	GalR3 antagonist	Arr AP2 block
CCOc1ccc(S(=O)(=O)N(C)C)cc1-c1nc2c(C(C)(C)C)nn(C)c2c(=O)[nH]1	68*	58*	7	12
CC(=O)Nc1cc(C(=O)OCC(=O)c2ccc(Cl)cc2Cl)ccc1C	4	61*	-3	-13
Nc1[nH]c(C(=O)c2ccc(Br)cc2)c(-c2c(F)cccc2F)c1C(=O)NCCc1c[nH]c2ccccc12	2	-5	-5	nt
CC1(C)Cc2c(c(N3CCOCC3)nc3sc(C#N)c(N)c23)CS1	19	22	-1	2
Cn1cnc([N+](=O)[O-])c1Sc1nnc(-c2ccccc2)c(-c2ccccc2)n1	-4	1	4	nt
COc1ccc(NC(=O)c2cc(-c3cc(Cl)ccc3OC)n[nH]2)cc1OC	53*	45*	-9	nt
CC(C)C(=O)Nc1cccc(C(=O)OCC(=O)c2ccc(Cl)cc2Cl)c1	-5	59*	1	-2
CCn1c(SCC(=O)Nc2cccc(NC(C)=O)c2)nc2c([nH]c3ccccc32)c1=O	-1	1	-1	39
CC1CCCN(c2cccc3c2S(=O)(=O)N(Cc2cccc(Cl)c2)[C@@H](C)[C@H](c2ccccc2)O3)C1 (some centres undefined)	0	-6	-6	nt
COc1ccc(Cl)cc1-c1cc(C(=O)NCc2ccc(F)cc2)[nH]n1	21	43*	-8	nt
CNC[C@H](O)c1cccc(O)c1	-4	1	nt	-1
NS(=O)(=O)c1ccc(NC(=O)c2ccc(S(=O)(=O)N3CCc4ccccc43)cc2)cc1	-5	-4	-5	8
Cn1c(=O)[nH]c2c(Br)nccc21	-6	4	nt	nt
Cc1csc(NC(=O)CSc2nc(C)nc3c2c(=O)n(C)c(=O)n3C)n1	37*	28	nt	3
CCOC(=O)N(C)C[C@@H]1OCc2cn(nn2)CCCC(=O)N([C@H](C)CO)C[C@H]1C	1	0	-7	nt
COCCNC(=S)N1C[C@H]2CON(C)[C@H]2C[C@H]1c1ccccc1Br	4	1	1	nt
CNC(=O)NC(=O)CSc1nc(-c2cccs2)c(C#N)c(=O)[nH]1	23	45*	4	-9
CCN1/C(=C\C(=S)Nc2ccccc2)Sc2ccccc21	1	2	-3	0
O=C(CN1C(=O)NC2(CCCC2)C1=O)Nc1nc(-c2ccc(F)cc2)cs1	7	45*	-10	-5
CCN(CC)c1ccc(/C=C/c2cccc[n+]2C)c(OC)c1	-14	-14	18*	-28
Cc1ccc(S(=O)(=O)N2CCCc3nc(-c4ccccc4)ccc32)cc1	2	2	-6	nt
O=C(COC(=O)c1cccc(S(=O)(=O)N2CCCC2)c1)Nc1ccc(Cl)cc1	97*	0	-4	nt
CCCCCCCCN1C(=O)[C@@H](CC(=O)NCc2cccc3ccccc23)C[C@@]2(C(=O)OC)C1=C[C@H](C1CCCC1)O[C@@H]2C	3	0	-6	nt
COc1ccccc1Cn1nnc2c(=O)[nH]c(C3CCN(C(=O)c4ccccc4Cl)CC3)nc21	48*	36	-4	17
Cc1nc2sc3c(c2c(=O)n1NC(=O)CCBr)CCCC3	1	3	-6	62*
SMILES	GC-B act	GC-A act	GalR3 antagonist	Arr AP2 block
CCC(C)n1cnc2c(c1=O)c1nc3ccccc3nc1n2Cc1ccc(OC)cc1 (centres undefined)	54*	53*	-6	20
CCOC(=O)C1CCCN(C(=O)c2cc3nc(-c4ccc5c(c4)OCO5)cc(C(F)(F)F)n3n2)C1 (centres undefined)	37*	33	-7	-4
CC(C)C(=O)Nc1cccc(NC(=S)NC(=O)c2ccccc2Cl)c1	4	0	-7	25
C[C@@H]1C[C@H]2O[C@@H]2/C=C\C=C\C(=O)Cc2cc(O)cc(O)c2C(=O)O1	3	1	nt	nt
COc1ccccc1-c1cc(C(F)(F)F)nc(S(=O)(=O)CCCC(=O)N2CCOCC2)n1	4	70*	4	5
CC(C)CCNc1nc(-c2ccco2)c2c(c1C#N)CCCC2	36*	20	6	24
Nc1nc2c(ncn2[C@@H]2O[C@H](CNCC3=Cc4cc(O)ccc4OC3)[C@@H](O)[C@H]2O)c(=O)[nH]1	39*	47*	-5	nt
Cn1ncc2c(N3CCC(Cc4ccccc4)CC3)ncnc21	0	3	-5	-1
O=C(CSc1nnc(-c2ccccc2)n1-c1ccccc1)Nc1ccc(Oc2ccccc2)cc1	5	5	nt	nt
O=S(=O)(c1sccc1Br)n1c(CN2CCOCC2)nc2ccccc21	-16	-14	nt	nt
N#CC(c1ccc(Cl)cc1)c1ccc2c(C(F)(F)F)cc(C(F)(F)F)nc2n1 (centres undefined)	8	1	36*	-9
Cc1ccc(-n2c(SCC(=O)Nc3ccc(Oc4ccccc4)cc3)nnc2-c2cccc(C)c2)cc1	4	-2	nt	nt
CCCN(CCC)C1=CC(=[N+]2CCCC2)CC(C)(C)C1	1	0	24*	-18
COC(=O)[C@]12C[C@H](CC(=O)NCCCN3CCCC3=O)C(=O)N(Cc3ccccc3)C1=C[C@H](C1CCCC1)O[C@@H]2C	-2	-3	-3	nt
Cc1ccc(-n2c(COc3ccccc3)nnc2SCC(=O)Nc2ccc3c(c2)OCO3)cc1	-5	-7	nt	nt
CCOc1ccc(S(=O)(=O)N(C)CCO)cc1-c1nc2c(C(C)(C)C)nn(C)c2c(=O)[nH]1	67*	59*	1	9
CCc1nnc2c(NCCc3ccc(OC)c(OC)c3)nc3ccccc3n12	53*	40*	-7	-5
O=C(c1ccc(COc2ccc(F)cc2)o1)n1cccn1	-7	45*	3	-9
COCCCN1C(=O)[C@H](CC(=O)NCc2ccc(C)o2)[C@]2(C(=O)OC)CCCCC=C12	-3	1	nt	nt
O=C(Nc1nc2c(Cl)c(Cl)ccc2s1)C1CC1	-4	57*	nt	13
Cc1cc(Br)cn2c(Cc3ccccc3)c(-c3ccco3)nc12	35*	32	3	nt
Cc1ccc(OCCSCc2nc3ccccc3[nH]2)cc1	-1	-3	18*	32
Cc1ccc(CNC(=O)[C@@H](Cc2ccccc2)NC(=O)[C@H]2O[C@@H](n3ccc(N)nc3=O)[C@H](O)[C@@H]2O)o1	1	2	-7	nt
Oc1[nH]c2ccc(Br)cc2c1N=NC(=S)N1CCOCC1	4	-1	13*	-16
COc1cc(OC)c(NC(=O)CC(=O)Nc2cc(Cl)c(OC)cc2OC)cc1Cl	6	13	-2	7
SMILES	GC-B act	GC-A act	GalR3 antagonist	Arr AP2 block
O=C(Cc1ccc2c(c1)OCO2)N1CCC(n2nc(-c3ccccc3)oc2=O)CC1	-8	-1	nt	nt
Cc1nnc2n(Cc3ccccc3)c(=O)c3c4c(sc3n12)COC(C)(C)C4	5	7	-2	5
CCN1C(=S)N[C@@H](c2cccs2)C(C(=O)OC)=C1C	35*	29	-5	38
Cc1ccc(N2C(=O)c3cccc4c(N)ccc(c34)C2=O)c2cccnc12	-11	3	19*	32
COc1ccc(-n2c(N)c(C(=O)NCC3CCCO3)c3nc4ccccc4nc32)c(OC)c1 (centres undefined)	40*	40*	-2	-3
O=C(Nc1ccccc1C(=O)NCC1CC1)c1cccs1	-6	-2	-4	nt

Screens from PubChem BioAssay.
